Sampled rows, rich in hits. Any-hit rate of the full collection: about 2.6%.
Rad51 HR inh: Rad51 (human) homologous recombination inhibition. hRad51 DNA strand exchange, fluorescence dequenching. inhibition, % at 10 µM. 200,000 compounds, 0.085% hits. Q06609;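 active = inhibition above 40% at the single screening dose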;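 also: 0% = DMSO control wells and 100% = blanks with heterologous ssDNA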
Target sequence (Q06609 whole entry, looked up): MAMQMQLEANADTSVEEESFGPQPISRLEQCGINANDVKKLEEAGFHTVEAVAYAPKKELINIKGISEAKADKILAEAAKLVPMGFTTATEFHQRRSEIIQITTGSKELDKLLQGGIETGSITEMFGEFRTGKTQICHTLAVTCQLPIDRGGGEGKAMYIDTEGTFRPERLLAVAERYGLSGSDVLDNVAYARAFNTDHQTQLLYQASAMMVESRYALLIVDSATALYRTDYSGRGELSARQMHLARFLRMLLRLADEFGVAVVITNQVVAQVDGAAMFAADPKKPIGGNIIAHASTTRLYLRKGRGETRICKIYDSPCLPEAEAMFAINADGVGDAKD
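Test system – preformed human Rad51 ssDNA filaments · Reagent – Donor/quencher-labelled 47-bp dsDNA substrate · Incubation – 37 °C 15-min filament assembly, 30-min compound preincubation, 15-min exchange · Signal – FRET fluorescence dequenching, excitation 485 nm, emission 520 nm · Read-out – percent inhibition from fluorescence, normalised to plate control and blank means · Benchmarks – plate control and blank wells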
MDM2 E3 inh: blocks human Mdm2 ubiquitin ligase activity; Q00987; cell-based MDM2 ubiquitination luciferase reporter, 2 h; 0 = plate control, 100 = twice control, blank-subtracted; signal enhancement, % at 5 µM; 210,000 compounds, 0.11% hits; AID 1230;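 active = signal enhancement of 30% or more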;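 also: luminescence tracks abundance of the self-degrading MDM2-luciferase fusion protein; higher signal means inhibition of MDM2 E3 ligase activity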
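Test system: stable mammalian line carrying autodegrading MDM2–luciferase fusion reporter; quantity: 2000 cells in each well; times: 4 h cell settling then 2 h compound exposure, 37 °C; detection: luminescence with SteadyLite reagent, 15 min at room temperature; evaluation: percent signal gain over controls, blank-subtracted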
HSF1 inh: HSF1 inhibition. activity change, negative = inhibition, % at 7.5 µM (by protocol). NIH3T3-HGL HSE-luciferase, MG132-induced, luminescence 8 h; stronger effect = lower value. 300,000 compounds, 0.77% hits;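 active = more than half of replicate wells show activity change below -50%, luminescence cut by over half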;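 also: luciferase reports HSF-1 transcriptional activity via heat shock element; 0% = median of DMSO wells and -100% = zero luminescence signal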
Hsp70 activator: switches on Hsp70 transcription; HeLa Hsp70 promoter luciferase reporter, luminescence; scaled: vehicle 0, proteasome-inhibitor control 100%; activation, % at 10 µM; 200,000 compounds, 0.04% hits; AID 1203;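 active = activation above the mean across all tested compounds plus 3 SD, cutoff set per campaign, cut at about 5.5% in these data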;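 also: 100% = MG132 at 30 µM as the positive control and 0% = DMSO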
HSV augment: HSV replication enhancement | HSV replication augmentation in cells, fold increase | maximum fold increase | AID 1956 | 220,000 compounds, 0.005% hits; in the data active = maximum fold increase above about 1.5; tested in PC3 cells
HSF-1 act: increases HSF-1 driven luciferase reporter signal. activation, % at 9 µM. NIH3T3-HGL HSF-1 luciferase reporter, MG132, 8 h; 100% = twice DMSO control signal. AID 504408. 300,000 compounds, 1.7% hits;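 active = mean replicate activation of at least 50% with a set share of replicates each reaching 50%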;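 also: 0% = median of the neutral control wells and 100% = twice that signal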
Starred values were filed as active, the others as inactive; i = inactive; nt = no result shown.

SMILES | Rad51 HR inh | MDM2 E3 inh | HSF1 inh | Hsp70 activator | HSV augment | HSF-1 act
CC1OC(Nc2cccc3ccccc23)C(O)C(O)C1O (configuration not stated) | 2 | -3 | -96* | 0 | i | -96
CC(NC(=O)c1ccco1)C(=O)N1CCN(C(c2ccccc2)c2ccccc2)CC1 (configuration not stated) | nt | nt | 0 | nt | nt | -3
O=C(NC(=S)Nc1cc([N+](=O)[O-])ccc1Cl)c1ccccc1 | 0 | -2 | 12 | 0 | i | 54*
CC1CCCCN1C(=O)CSc1nc(C2CC2)nc2ccccc12 (configuration not stated) | nt | nt | 2 | nt | nt | -16
CC(C)(C)C(=O)NC(=S)NNC(=O)c1sc2ccccc2c1Cl | nt | nt | -69* | 0 | i | -75
O=c1c2ccccc2[nH]c(=S)n1CCC1=CCCCC1 | -4 | -3 | 36 | 0 | i | 73*
CCOC(=O)C1(Cc2ccccc2Cl)CCN(C(=O)CCn2ccnc2C)CC1 | -4 | -5 | -3 | 0 | i | -23
CC(C)NS(=O)(=O)c1ccc(OCC(=O)N2CCCC2)c(Cl)c1 | -1 | -7 | -53* | 0 | i | -62
N#CC1=C(N)Oc2cc(N)ccc2C1c1ccccc1Cl (configuration not stated) | nt | nt | -61* | nt | nt | -71
CC(=O)c1cccc(NC(=S)NC(=O)c2ccccc2)c1 | nt | -7 | 22 | 2 | i | 55*
O=C(N/N=C/c1ccoc1)c1cccc(OC(F)(F)C(F)F)c1 | nt | nt | 1 | nt | nt | 32
Cc1nc(-c2ccccn2)sc1C(=O)Nc1ccc(F)cc1 | 6 | -3 | 9 | 0 | i | 27
COc1ccc(CNC(=O)c2cc(=O)c3cc(C)cc(C)c3o2)cc1 | nt | nt | -13 | nt | nt | -12
Cc1cccc(-c2nnc(SCC(=O)N3CCOCC3)o2)c1 | nt | nt | 10 | nt | nt | 31
Cc1cc2c(cc1S(=O)(=O)N1CCN(c3ccc(Cl)cc3)CC1)OCCN2C | nt | nt | 5 | nt | nt | 3
COc1ccc(C)cc1NC(=O)C(=O)NNC(=O)COc1ccc(Cl)cc1 | -2 | -10 | -85* | 0 | i | -88
CCCc1[nH]nc2c1C(c1cc(OC)cc(OC)c1)C(C#N)=C(N)O2 (configuration not stated) | 1 | -5 | 2 | 0 | i | 14
CCn1nc(C)cc1C(=O)N1CCCC(N2CCN(Cc3ccc4c(c3)OCO4)CC2)C1 (configuration not stated) | nt | nt | -2 | nt | nt | -12
Cc1ccc(/C=C/C(=O)Nc2ccccc2C(N)=O)cc1 | -22 | -34 | 18 | 0 | i | 59*
Brc1ccc2c(c1)C(c1ccc(N3CCOCC3)cc1)=NNC(c1cccs1)=N2 | -2 | 10 | 20 | 0 | i | 39
Cc1ccc(C2=N/C(=C/N3CCOCC3)C(=O)O2)cc1 | 1 | 2 | 25 | 0 | i | 30
Cc1ccc(-n2nc3c(=O)n(CCCC(=O)N4CCC(C)CC4)nc(C)c3c2C)cc1 | nt | nt | -3 | nt | nt | 7
Cc1ccc2c(c1)c1c(n2CC(O)CN2CCOCC2)CCCC1 (configuration not stated) | nt | nt | -70* | nt | nt | -76
Cc1ccc(OCc2ccc(C#N)cc2)c(C(=O)c2cc(C#N)c(=O)n(C3CC3)c2)c1 | 1 | -10 | 6 | 0 | i | 53*
CCc1ccccc1N(CC(=O)NCc1ccco1)C(=O)CCC(=O)Nc1ccccn1 | nt | nt | -70* | nt | nt | -77
SMILES | Rad51 HR inh | MDM2 E3 inh | HSF1 inh | Hsp70 activator | HSV augment | HSF-1 act
CCOc1ccc2[nH]c(=O)c(CN(CC3COCCO3)C(=O)c3ccco3)cc2c1 (configuration not stated) | -2 | nt | -2 | nt | i | 7
COc1cccc(NC(=O)N2CCCC2C(=O)NC(C)C)c1 (configuration not stated) | 0 | -15 | -63* | 0 | i | -70
COc1ccccc1N1CCN(Cc2cc(Br)c(O)c3ncccc23)CC1 | -4 | -9 | -80* | 0 | i | -84
COc1ccc(CCC(=O)N/N=C/c2ccc3c(c2)OCO3)cc1 | nt | nt | 1 | nt | nt | 5
Cc1cccc(C)c1NC(=O)CSc1nnc(C2CCCCC2)o1 | nt | nt | 4 | nt | nt | 0
CCN(CC)S(=O)(=O)c1ccc(N2CCc3ccccc3C2)nc1 | nt | nt | 54 | nt | nt | 73*
Cn1c(=O)[nH]c(=O)c2c1nc(Br)n2CCCc1ccccc1 | nt | 30* | 2 | 0 | nt | 15

Screens (PubChem)
